Legend:
Type in all cases: functional
[1] = test system: Staphylococcus lugdunensis; assay: Antibacterial activity against Staphylococcus lugdunensis MB96 after 24 hrs by microdilution assay; conditions: MB96, 24 h
Method in brief: (§1)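 Broth microdilution MIC against clinical or seawater-isolated strains (identified by standard procedures and MALDI-TOF), with compound solutions and testing as in earlier work. MIC reported in μg/mL and μM.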

Enterococcus gallinarum = assay: Antibacterial activity against Vancomycin resistant Enterococcus gallinarum MB111 after 24 hrs by microdilution assay; conditions: MB111, 24 h
Method in brief: (§2)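 Broth microdilution MIC, run as in an earlier cited report. Strains are clinical isolates identified by standard methods and MALDI-TOF; E. faecalis MB19 and MB51 are Ligurian seawater isolates. Highest concentration tested was 128 μg/mL. MICs are given in μg/mL and μM, with oxacillin and vancomycin as reference antibiotics.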

Enterococcus durans = assay: Antibacterial activity against Enterococcus durans MB113 after 24 hrs by microdilution assay; conditions: MB113, 24 h; method in brief: as §1
Enterococcus faecalis [2] = assay: Antibacterial activity against Vancomycin resistant Enterococcus faecalis MB51 after 24 hrs by microdilution assay; conditions: MB51, 24 h; method in brief: as §2
Enterococcus faecalis [3] = assay: Antibacterial activity against Vancomycin resistant Enterococcus faecalis MB19 after 24 hrs by microdilution assay; conditions: MB19, 24 h; method in brief: as §2
[4] = test system: Enterococcus casseliflavus; assay: Antibacterial activity against Vancomycin resistant Enterococcus casseliflavus MB159 after 24 hrs by microdilution assay; conditions: MB159, 24 h; method in brief: as §2
Enterococcus faecium [5] = assay: Antibacterial activity against Enterococcus faecium MB152 after 24 hrs by microdilution assay; conditions: MB152, 24 h; method in brief: as §1
Staphylococcus capitis = assay: Antibacterial activity against Methicillin-resistant Staphylococcus capitis MB71 after 24 hrs by microdilution assay; conditions: MB71, 24 h; method in brief: as §2
[6] = test system: Staphylococcus saprophyticus; assay: Antibacterial activity against Staphylococcus saprophyticus MB41 after 24 hrs by microdilution assay; conditions: MB41, 24 h; method in brief: as §1
Enterococcus avium = assay: Antibacterial activity against Enterococcus avium MB119 after 24 hrs by microdilution assay; conditions: MB119, 24 h; method in brief: as §1
[7] = test system: Staphylococcus haemolyticus; assay: Antibacterial activity against Methicillin-resistant Staphylococcus haemolyticus MB115 after 24 hrs by microdilution assay; conditions: MB115, 24 h; method in brief: as §2
Staphylococcus aureus [8] = assay: Antibacterial activity against Methicillin-resistant Staphylococcus aureus MB18 after 24 hrs by microdilution assay; conditions: MB18, 24 h; method in brief: as §2
Enterococcus faecalis [9] = assay: Antibacterial activity against Vancomycin resistant Enterococcus faecalis MB1 after 24 hrs by microdilution assay; conditions: MB1, 24 h; method in brief: as §2
Staphylococcus aureus [10] = assay: Antibacterial activity against Methicillin-resistant Staphylococcus aureus MB188 after 24 hrs by microdilution assay; conditions: MB188, 24 h; method in brief: as §2
[11] = test system: Staphylococcus epidermidis; assay: Antibacterial activity against Methicillin-resistant Staphylococcus epidermidis MB165 after 24 hrs by microdilution assay; conditions: MB165, 24 h; method in brief: as §2
Staphylococcus warneri = assay: Antibacterial activity against Methicillin-resistant Staphylococcus warneri MB74 after 24 hrs by microdilution assay; conditions: MB74, 24 h; method in brief: as §2
Enterococcus faecium [12] = assay: Antibacterial activity against Enterococcus faecium MB3 after 24 hrs by microdilution assay; conditions: MB3, 24 h; method in brief: as §1
Enterococcus faecium [13] = assay: Antibacterial activity against Enterococcus faecium MB2 after 24 hrs by microdilution assay; conditions: MB2, 24 h; method in brief: as §1
Enterococcus faecalis [14] = assay: Antibacterial activity against Enterococcus faecalis MB76 after 24 hrs by microdilution assay; conditions: MB76, 24 h; method in brief: as §2
Staphylococcus simulans = assay: Antibacterial activity against Staphylococcus simulans MB94 after 24 hrs by microdilution assay; conditions: MB94, 24 h; method in brief: as §1
Staphylococcus hominis = assay: Antibacterial activity against Methicillin-resistant Staphylococcus hominis MB124 after 24 hrs by microdilution assay; conditions: MB124, 24 h; method in brief: as §2
[15] = test system: Staphylococcus epidermidis; assay: Antibacterial activity against Methicillin-resistant Staphylococcus epidermidis MB169 after 24 hrs by microdilution assay; conditions: MB169, 24 h; method in brief: as §2

Measured: MIC

CC1=CC(=O)O[C@@H]1[C@@H](O)/C=C(\C)CC[C@@H]1[C@@]2(C)CCC[C@@]3(C)C(=O)O[C@@H](C[C@@]1(C)O)[C@H]23
148 µM: Enterococcus gallinarum | Enterococcus faecium [5] | Enterococcus avium | Enterococcus faecalis [9]
286 µM: Enterococcus durans
> 128 mg/L: [1] | [6] | Staphylococcus aureus [10] | Staphylococcus simulans | Staphylococcus hominis | [15]
296 µM: all other assays above

COc1ccc(-c2cc(=O)c3c(O)c(OC)c(OC)cc3o2)cc1O [EUPATORIN]
372 µM: Enterococcus faecalis [2] | [4] | Enterococcus faecium [5] | Enterococcus faecium [13]
186 µM: Enterococcus gallinarum | Enterococcus faecalis [3] | Enterococcus avium | Enterococcus faecalis [9] | Enterococcus faecalis [14]
> 128 mg/L: all other assays above

From ChEMBL document CHEMBL4610084, “Antibacterial and ATP Synthesis Modulating Compounds from Salvia tingitana” (2020)
